Experiments:
Assay type in all cases: functional
Leukemia cell = assay: Potency index, ratio of 5-fluorouracil GI50 to compound GI50 for human leukemia cells
Outline: (§1)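 GI50 for each cell line came from NCI panel testing over a 5-log dose range, with 5-fluorouracil tested alongside as the reference drug. The index relates the 5-fluorouracil GI50 to the compound GI50 within each tumour subpanel.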

[1] = Growth inhibition of human RXF393 cells at 10 uM after 48 hrs by SRB assay relative to control; conditions: RXF 393, 48 h, read-out: GI
Outline: (§2)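 NCI 60-cell-line panel, nine tumor subpanels; compounds tested at a single dose of 10 μM in the primary screen.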

[2] = Growth inhibition of human ACHN cells at 10 uM after 48 hrs by SRB assay relative to control; conditions: read-out: GI; outline: as §2
[3] = Growth inhibition of human CNS cancer cells after 48 hrs by SRB assay; conditions: Cancer cell lines
Outline: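 Five-log dose range against NCI tumor cell lines, monitoring GI50, TGI and LC50 for each cell line; MG-MID values derived across the panel; 5-fluorouracil positive control.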

[4] = Growth inhibition of human ovarian cancer cells after 48 hrs by SRB assay; conditions: Cancer cell lines
Outline: (§3)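 Follow-up NCI panel testing over a 5-log dose range for each cell line. GI50, TGI and LC50 were monitored, with 5-fluorouracil run as the positive control. Values are grouped by tumour subpanel.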

[5] = Growth inhibition of human BT549 cells at 10 uM after 48 hrs by SRB assay relative to control; conditions: BT-549, 48 h, read-out: GI; outline: as §2
[6] = Growth inhibition of human SK-MEL-2 cells at 10 uM after 48 hrs by SRB assay relative to control; conditions: SK-MEL-2, 48 h, read-out: GI
Outline: (§4)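 Primary screen across the full NCI 60 human tumour cell line panel, which covers nine tumour subpanels. A single dose of 10 μM was applied to each line, and growth was recorded for each cell line.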

[7] = Growth inhibition of human LOXIMVI cells at 10 uM after 48 hrs by SRB assay relative to control; conditions: LOX IMVI, read-out: GI; outline: as §2
[8] = Growth inhibition of human T47D cells at 10 uM after 48 hrs by SRB assay relative to control; conditions: read-out: GI; outline: as §4
Cancer cell lines = assay: Potency index, ratio of 5-fluorouracil GI50 to compound GI50 for human CNS cancer cells; outline: as §1
[9] = Growth inhibition of human A549 cells at 10 uM after 48 hrs by SRB assay relative to control; conditions: A549, 48 h, read-out: GI; outline: as §2
[10] = Growth inhibition of human HCT116 cells at 10 uM after 48 hrs by SRB assay relative to control; conditions: HCT-116, 48 h, read-out: GI; outline: as §2
[11] = Growth inhibition of human SN12C cells at 10 uM after 48 hrs by SRB assay relative to control; conditions: read-out: GI; outline: as §4
[12] = Growth inhibition of human SR cells at 10 uM after 48 hrs by SRB assay relative to control; conditions: read-out: GI; outline: as §4
[13] = Growth inhibition of human NCI-H23 cells at 10 uM after 48 hrs by SRB assay relative to control; conditions: NCI-H23, 48 h, read-out: GI; outline: as §2
[14] = Growth inhibition of human colon cancer cells after 48 hrs by SRB assay; conditions: Cancer cell lines; outline: as §3
[15] = Growth inhibition of human COLO205 cells at 10 uM after 48 hrs by SRB assay relative to control; conditions: COLO 205, 48 h, read-out: GI; outline: as §2
[16] = Growth inhibition of human OVCAR4 cells at 10 uM after 48 hrs by SRB assay relative to control; conditions: OVCAR-4, 48 h, read-out: GI; outline: as §2
[17] = Growth inhibition of human Hs 578T cells at 10 uM after 48 hrs by SRB assay relative to control; conditions: read-out: GI; outline: as §2
[18] = Growth inhibition of human SF268 cells at 10 uM after 48 hrs by SRB assay relative to control; conditions: SF-268, 48 h, read-out: GI; outline: as §2
[19] = Growth inhibition of human NCI/ADR-RES cells at 10 uM after 48 hrs by SRB assay relative to control; conditions: read-out: GI; outline: as §2
[20] = Growth inhibition of human MDA-MB-468 cells at 10 uM after 48 hrs by SRB assay relative to control; conditions: MDA-MB-468, 48 h, read-out: GI; outline: as §2
[21] = Growth inhibition of human non-small cell lung cancer cells after 48 hrs by SRB assay; conditions: Cancer cell lines; outline: as §3
[22] = Growth inhibition of human UO31 cells at 10 uM after 48 hrs by SRB assay relative to control; conditions: UO-31, 48 h, read-out: GI; outline: as §4
[23] = Growth inhibition of human K562 cells at 10 uM after 48 hrs by SRB assay relative to control; conditions: K562, 48 h, read-out: GI; outline: as §2
[24] = Growth inhibition of human MALME-3M cells at 10 uM after 48 hrs by SRB assay relative to control; conditions: read-out: GI; outline: as §2
[25] = Growth inhibition of human SKOV3 cells at 10 uM after 48 hrs by SRB assay relative to control; conditions: SK-OV-3, 48 h, read-out: GI; outline: as §4
[26] = Growth inhibition of human A498 cells at 10 uM after 48 hrs by SRB assay relative to control; conditions: A498, 48 h, read-out: GI; outline: as §2
[27] = Growth inhibition of human HOP62 cells at 10 uM after 48 hrs by SRB assay relative to control; conditions: HOP-62, 48 h, read-out: GI; outline: as §2
[28] = Growth inhibition of human UACC257 cells at 10 uM after 48 hrs by SRB assay relative to control; conditions: UACC-257, 48 h, read-out: GI; outline: as §4
[29] = Growth inhibition of human 786-0 cells at 10 uM after 48 hrs by SRB assay relative to control; conditions: 786-0, 48 h, read-out: GI; outline: as §2
[30] = Growth inhibition of human OVCAR5 cells at 10 uM after 48 hrs by SRB assay relative to control; conditions: OVCAR-5, 48 h, read-out: GI; outline: as §2
[31] = Growth inhibition of human MOLT4 cells at 10 uM after 48 hrs by SRB assay relative to control; conditions: MOLT-4, 48 h, read-out: GI; outline: as §2
[32] = Growth inhibition of human SK-MEL-5 cells at 10 uM after 48 hrs by SRB assay relative to control; conditions: SK-MEL-5, 48 h, read-out: GI; outline: as §4
[33] = Growth inhibition of human SNB75 cells at 10 uM after 48 hrs by SRB assay relative to control; conditions: SNB-75, 48 h, read-out: GI; outline: as §4
[34] = Growth inhibition of human HL-60(TB) cells at 10 uM after 48 hrs by SRB assay relative to control; conditions: HL-60, 48 h, read-out: GI
Outline: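 NCI disease-oriented human tumour cell line screen: primary single-dose assay at 10 μM across the full 60-cell-line panel spanning nine tumour subpanels.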

## COc1ccccc1-n1c(SCc2cc(OC)c(OC)c(OC)c2)nc2ccc(Cl)cc2c1=O
Leukemia cell
  RatioGI50: 2 - 10
[1]
  inhibition of growth at 10 µM: 38.5%
[2]
  inhibition of growth at 10 µM: 55.8%
[3]
  GI50: 7.9 µM
  LC50 (lethal concentration, 50% net cell kill): > 100 µM
  TGI: 63.1 µM
[4]
  GI50: 6.7 µM
  LC50 (50% lethal concentration): > 100 µM
  TGI: 87.9 µM
[5]
  inhibition of growth at 10 µM: 60.5%
[6]
  inhibition of growth at 10 µM: < 10%
[7]
  inhibition of growth at 10 µM: 66.8%
[8]
  inhibition of growth at 10 µM: 56.1%
Cancer cell lines
  RatioGI50: 2 - 10
[9]
  inhibition of growth at 10 µM: 68.9%
[10]
  inhibition of growth at 10 µM: 78.9%
[11]
  inhibition of growth at 10 µM: 29.7%
[12]
  inhibition of growth at 10 µM: 84%
[13]
  inhibition of growth at 10 µM: 63.9%
[14]
  GI50: 3.1 µM
  LC50: > 100 µM
  TGI: > 100 µM
[15]
  inhibition of growth at 10 µM: 72%
[16]
  inhibition of growth at 10 µM: 37%
[17]
  inhibition of growth at 10 µM: 60.4%
[18]
  inhibition of growth at 10 µM: 58.4%
[19]
  inhibition of growth at 10 µM: 79.8%
[20]
  inhibition of growth at 10 µM: 84.4%
[21]
  GI50: 5.8 µM
  LC50 (concentration killing 50% of cells): > 100 µM
  TGI: > 100 µM
[22]
  inhibition of growth at 10 µM: 57.4%
[23]
  inhibition of growth at 10 µM: 87.3%
[24]
  inhibition of growth at 10 µM: 67.1%
[25]
  inhibition of growth at 10 µM: 40.6%
[26]
  inhibition of growth at 10 µM: 95%
[27]
  inhibition of growth at 10 µM: 48.2%
[28]
  inhibition of growth at 10 µM: < 10%
[29]
  inhibition of growth at 10 µM: 49%
[30]
  inhibition of growth at 10 µM: 46.7%
[31]
  inhibition of growth at 10 µM: 84.7%
[32]
  inhibition of growth at 10 µM: 72.3%

## COc1cc(CSc2nc3ccc(Cl)cc3c(=O)n2-c2ccccc2)cc(OC)c1OC
[1]
  inhibition of growth at 10 µM: 31.1%
[2]
  inhibition of growth at 10 µM: 21.1%
[33]
  inhibition of growth at 10 µM: 24.3%
[5]
  inhibition of growth at 10 µM: < 10%
[6]
  inhibition of growth at 10 µM: 22.5%
[7]
  inhibition of growth at 10 µM: 20.7%
[8]
  inhibition of growth at 10 µM: 29.1%
[34]
  inhibition of growth at 10 µM: < 10%
[9]
  inhibition of growth at 10 µM: 26.1%
[10]
  inhibition of growth at 10 µM: 38.2%
[11]
  inhibition of growth at 10 µM: 24%
[12]
  inhibition of growth at 10 µM: 54.4%
[13]
  inhibition of growth at 10 µM: 21%
[15]
  inhibition of growth at 10 µM: 15.5%
[16]
  inhibition of growth at 10 µM: 18.3%
[17]
  inhibition of growth at 10 µM: < 10%
[18]
  inhibition of growth at 10 µM: 22.3%
[19]
  inhibition of growth at 10 µM: 24.5%
[20]
  inhibition of growth at 10 µM: 42.7%
[22]
  inhibition of growth at 10 µM: 52.2%
[23]
  inhibition of growth at 10 µM: 61.8%
[24]
  inhibition of growth at 10 µM: 23.5%
[25]
  inhibition of growth at 10 µM: < 10%
[26]
  inhibition of growth at 10 µM: 18.3%
[27]
  inhibition of growth at 10 µM: 28%
[28]
  inhibition of growth at 10 µM: 10.3%
[29]
  inhibition of growth at 10 µM: 10.7%
[30]
  inhibition of growth at 10 µM: 15.4%
[31]
  inhibition of growth at 10 µM: 30.3%
[32]
  inhibition of growth at 10 µM: 18.8%

— ChEMBL document CHEMBL3860041, “Synthesis, biological evaluation and molecular modeling study of some new methoxylated 2-benzylthio-quinazoline-4(3H)-ones as nonclassical antifolates” (Bioorg Med Chem Lett, 2016)
